Measurements taken from ChEMBL document CHEMBL4808167, “Design, Synthesis, and Evaluation of Small Molecule Gαq/11 Protein Inhibitors for the Treatment of Uveal Melanoma” (J Med Chem, 2021).
Calls of active or inactive are those of the source. The rule behind the calls is not given here.

Experiments:
[1] = (§1) Antiproliferative activity against human 92.1 cells assessed as inhibition of cell growth after 72 hrs by CCK8 assay; assay type: functional, cell-based; details: Homo sapiens, 921, 72 h
Method in brief: (§2)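 92.1 or MP41 cells in RPMI-1640 with 10% FBS were seeded at 3 × 10³ cells/well. Exposed to serial concentrations for 72 h at 37 °C, 5% CO₂. CCK-8 added for 1−4 h, absorbance read at 450 nm. IC₅₀ from concentration−response curve fit, mean ± SD.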

921 [2] = assay: as §1; assay type: functional, cell-based; method in brief: as §2
[3] = (§3) Antiproliferative activity against human MP41 cells assessed as inhibition of cell growth after 72 hrs by CCK8 assay; assay type: functional, cell-based; details: MP41, 72 h; method in brief: as §2
MP41 [4] = assay: as §3; assay type: functional, cell-based; method in brief: as §2
CHO [5] = assay: Induction of morphological changes in chinese hamster CHO cells overexpressing M1 receptor upto 20 uM by light microscopic analysis; assay type: cell-based, Cricetulus griseus
Method in brief: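 CHO-M₁ cells were treated with compound at 10 or 20 μM for 2 h, and changes in cell morphology were examined by microscopy.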

CHO [6] = assay: Cytotoxicity against chinese hamster CHO cells overexpressing M1 receptor assessed as cell viability upto 20 uM for 24 hrs by CCK8 assay; assay type: cell-based, Cricetulus griseus
Method in brief: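 CHO cells stably expressing the M₁ receptor were treated with a range of compound concentrations for 2 h or 24 h. Viability measured by CCK-8 and given as percentage. Mean ± SD of three independent experiments.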

[7] = Induction of apoptosis in human 921 cells assessed as viable cells at 5 uM after 48 hrs by Annexin-V-FITC/propidium iodide staining based flow cytometry (reference value: 93.8%); assay type: functional; details: read-out: Activity
[8] = Induction of apoptosis in human 921 cells assessed as early apoptotic cells at 5 uM after 48 hrs by Annexin-V-FITC/propidium iodide staining based flow cytometry (reference value: 3.39%); assay type: functional
[9] = Induction of apoptosis in human 921 cells assessed as viable cells at 15 uM after 48 hrs by Annexin-V-FITC/propidium iodide staining based flow cytometry (reference value: 93.8%); assay type: functional; details: read-out: Activity
[10] = Induction of apoptosis in human 921 cells assessed as late apoptotic cells at 15 uM after 48 hrs by Annexin-V-FITC/propidium iodide staining based flow cytometry (reference value: 2.52%); assay type: functional
[11] = Induction of apoptosis in human MP41 cells assessed as viable cells at 15 uM after 48 hrs by Annexin-V-FITC/propidium iodide staining based flow cytometry (reference value: 93.6%); assay type: functional; details: read-out: Activity
[12] = Induction of apoptosis in human MP41 cells assessed as early apoptotic cells at 15 uM after 48 hrs by Annexin-V-FITC/propidium iodide staining based flow cytometry (reference value: 2.96%); assay type: functional
[13] = Induction of apoptosis in human MP41 cells assessed as late apoptotic cells at 30 uM after 48 hrs by Annexin-V-FITC/propidium iodide staining based flow cytometry (reference value: 3.28%); assay type: functional
921 [14] = assay: Inhibition of colony formation in human 921 cells at 1 to 5 uM after 9 days by crystal violet staining based light microscopic analysis; assay type: functional, cell-based; details: dose 1-5 µM, time 9.0 day
Method in brief: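 Cells seeded 4 × 10³/well, incubated overnight at 37 °C, 5% CO₂, then exposed to compound for 9 days until colonies visible, medium and inhibitor replaced every 3 days. Fixed in 4% paraformaldehyde 15 min, crystal violet-stained 30 min, colonies counted. Repeated twice.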

MP41 [15] = assay: Inhibition of cell migration in human MP41 cells at 30 uM incubated for 48 hrs by Transwell migration assay; assay type: functional, cell-based
Method in brief: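 Transwell migration: 92.1 and MP41 cells (RPMI-1640, 10% FBS) seeded 1 × 10⁴/well in upper chamber in serum-free medium, 20% FBS medium below; overnight at 37 °C, then compound for 48 h. Non-migrated cells swabbed off; lower cells crystal violet-stained 30 min, counted by light microscopy. Mean SD of three independent experiments.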

[16] = Antitumor activity against human MP41 cells xenografted in nude BALB/c mouse assessed as tumor growth inhibition at 10 mg/kg, ip administered for once daily for 21 days and measured every 3 days; assay type: functional; details: 504 h, time 21 day, read-out: TGI
Method in brief: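 MP41 tumours were passaged subcutaneously mouse-to-mouse in nude BALB/c mice (6−8 weeks, 20−25 g). Tertiary recipients randomized, n = 8/group, given 10 or 30 (mg/kg)/d ip or vehicle for 21 days. Tumour size (V = A × B² × π/6, caliper) and body weight taken every 3 days; tumours excised and weighed on day 22. TGI computed versus the vehicle group.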

[17] = Toxicity in nude BALB/c mouse xenografted with human MP41 cells assessed as effect on body weight at 10 to 30 mg/kg, ip administered once daily for 21 days and measured every 3 days; assay type: organism-based; details: in vivo, 504 h, dose 10-30 mg/kg, time 21 day
Method in brief: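 Nude BALB/c mice bearing serially passaged MP41 tumour slices (tertiary recipients, n = 8/group, randomized) dosed ip daily for 21 days at 10 or 30 mg/kg/d or vehicle. Body weight monitored every 3 days. Tissues collected at sacrifice, fixed in 4% paraformaldehyde 24 h, paraffin-embedded, H&E stained, viewed at ×100.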

[18] = biological target: GNAQ/GNA11 (Homo sapiens) (UniProt P50148+P29992); assay: Inhibition of Galphaq/11 in human MP41 cells assessed as reduction in ERK phosphorylation at 15 to 30 uM after 48 hrs by Western blot analysis; assay type: cell-based; details: dose 15-30 µM
Method in brief: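 92.1 and MP41 cells plated overnight, then exposed to compound 48 h. Lysed in ice-cold buffer and protein quantified by BCA. Resolved on 8−12% SDS−PAGE and transferred to PVDF. Probed for p-YAP Ser127, total YAP, p-ERK1/2 Thr202/Tyr204 and total ERK1/2, with GAPDH as loading control. ECL detection, triplicate.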

[19] = Tmax in ICR mouse at 30 mg/kg, po measured upto 24 hrs by LC-MS/MS analysis; assay type: ADME, organism-based; details: in vivo
Method in brief: (§4)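 Single-dose PK in male ICR mice (n = 6): 10 mg/kg iv or 30 mg/kg po, vehicle 5% DMSO/95% saline. Blood (30 μL) by catheter at 0, 5, 15, 30 min and 1, 2, 4, 6, 8, 24 h; plasma by centrifugation, stored −80 °C, measured by LC–MS/MS. Parameters from noncompartmental analysis, mean SD.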

[20] = Cmax in ICR mouse at 10 mg/kg, iv measured upto 24 hrs by LC-MS/MS analysis; assay type: ADME, organism-based; set-up: route intravenous, dose 10 mg/kg, time <=24; details: in vivo
Method in brief: (§5)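 Single dose in male ICR mice, 10 mg/kg iv or 30 mg/kg po, dissolved in 5% DMSO/95% saline. Blood drawn by catheter at 0, 5, 15, 30 min and 1, 2, 4, 6, 8, 24 h. Plasma spun 6800g 6 min at 2−8 °C, stored −80 °C, quantified by LC−MS/MS. Noncompartmental parameters, mean ± SD, n = 6.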

[21] = AUC(0 to t) in ICR mouse at 10 mg/kg, iv measured upto 24 hrs by LC-MS/MS analysis; assay type: ADME, organism-based; set-up: route intravenous, dose 10 mg/kg, time <=24; details: in vivo; method in brief: as §5
[22] = MRT(0 to t) in ICR mouse at 10 mg/kg, iv measured upto 24 hrs by LC-MS/MS analysis; assay type: ADME, organism-based; details: in vivo; method in brief: as §4

## CC[C@@H](C)[C@H](N)C(=O)N1CCn2cc(-c3ccccc3)nc2[C@@H]1CC1CCCCC1
[1]
  IC50: 10.1 µM
921 [2]
  Activity: Dose-Dependent Effect
[3]
  IC50: 24.8 µM
MP41 [4]
  Activity: Dose-Dependent Effect
CHO [5]
  Activity: Non-Toxic
CHO [6]
  Activity: Non-Toxic
[7]
  viability at 5 µM: 90.1%
[8]
  Activity: 6.08%
[9]
  viability at 15 µM: 79.6%
[10]
  Activity: 6.99%
[11]
  viability at 15 µM: 90.2%
[12]
  Activity: 5.32%
[13]
  Activity: 6.16%
921 [14]
  inhibition: Active
MP41 [15]
  inhibition: Active
[16]
  inhibition in vivo at 10 mg/kg: 65.4%
[17]
  Activity: Non-Toxic
[18]
  inhibition: Active
[19]
  Tmax: 25.2 min
[20]
  Cmax: 2.61 µg/mL
[21]
  AUC(0-t) at 24 h: 2.14 µg·h/mL
[22]
  MRT last at 24 h: 55.8 min
